Laboratory results taken from ChEMBL document CHEMBL1140198, “Studies on novel 4beta-[(4-substituted)-1,2,3-triazol-1-yl] podophyllotoxins as potential anticancer agents” (Eur J Med Chem, 2008).

Columns and labels:
Assay type in all cases: functional, cell-based
HCT-15 = experiment: Cytotoxicity against human HCT-15 cells by sulforhodamine B assay
Summary of the method: (§1)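 Log-phase cells seeded at 10⁴ cells/well and allowed to attach for 24 h at 37 °C, 5% CO₂. Then exposed to test samples over a 1:10 serial dilution series for 48 h under the same conditions, four replicate wells per condition. Fixed with 50% chilled TCA for 1 h at 4 °C, stained with sulforhodamine B, and the bound dye dissolved in Tris buffer.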

[1] = Cytotoxicity against human 502713 cells by sulforhodamine B assay; summary of the method: as §1
HEp-2 = experiment: Cytotoxicity against human HEP2 cells by sulforhodamine B assay; summary of the method: as §1
A549 = experiment: Cytotoxicity against human A549 cells by sulforhodamine B assay; summary of the method: as §1
DU-145 = experiment: Cytotoxicity against human DU145 cells by sulforhodamine B assay; summary of the method: as §1
PC-3 = experiment: Cytotoxicity against human PC-3 cells by sulforhodamine B assay; summary of the method: as §1
SF-295 = experiment: Cytotoxicity against human SF295 cells by sulforhodamine B assay; summary of the method: as §1

| SMILES | IC50 (HCT-15) [nM] | IC50 [1] [nM] | IC50 (HEp-2) [nM] | IC50 (A549) [nM] | IC50 (DU-145) [nM] | IC50 (PC-3) [nM] | IC50 (SF-295) [nM] |
| --- | --- | --- | --- | --- | --- | --- | --- |
| COc1cc([C@@H]2c3cc4c(cc3[C@@H](n3cc(CNc5cccc(Cl)c5)nn3)[C@H]3COC(=O)[C@H]23)OCO4)cc(OC)c1OC | 340 | 710 | 1370 | 4990 | 930 | 1180 | 840 |
| COc1cc([C@@H]2c3cc4c(cc3[C@@H](n3cc(CNc5ccccc5C)nn3)[C@H]3COC(=O)[C@H]23)OCO4)cc(OC)c1O | 140 | 620 | 1500 | 5170 | 1190 | 1530 | 960 |
| COc1cc([C@@H]2c3cc4c(cc3[C@@H](n3cc(CNc5ccccc5)nn3)[C@H]3COC(=O)[C@H]23)OCO4)cc(OC)c1O | 400 | 680 | 2960 | 7460 | 1090 | 1030 | 700 |
| COc1cc([C@@H]2c3cc4c(cc3[C@@H](n3cc(CNc5cccc([N+](=O)[O-])c5)nn3)[C@H]3COC(=O)[C@H]23)OCO4)cc(OC)c1OC | 40 | 560 | 3650 | 5780 | 650 | 740 | 680 |
| COc1cc([C@@H]2c3cc4c(cc3[C@@H](n3cc(CNc5ccccc5)nn3)[C@H]3COC(=O)[C@H]23)OCO4)cc(OC)c1OC | 140 | 610 | 4640 | 6100 | 1120 | 880 | 780 |
| COc1cc([C@@H]2c3cc4c(cc3[C@@H](n3cc(CNc5ccccc5C)nn3)[C@H]3COC(=O)[C@H]23)OCO4)cc(OC)c1OC | 360 | 780 | 9140 | 7880 | 1060 | 1090 | 1940 |
| COc1cc([C@@H]2c3cc4c(cc3[C@@H](n3cc(CNc5cccc([N+](=O)[O-])c5)nn3)[C@H]3COC(=O)[C@H]23)OCO4)cc(OC)c1O | 1550 | 1190 | 4100 | 7430 | 4370 | 6630 | 4200 |
| COc1cc([C@@H]2c3cc4c(cc3[C@@H](n3cc(CNc5cccc(Cl)c5)nn3)[C@H]3COC(=O)[C@H]23)OCO4)cc(OC)c1O | 4220 | 980 | 1220 | 8630 | 4160 | 1370 | 3110 |
| COc1cc([C@@H]2c3cc4c(cc3[C@@H](n3cc(CNc5ccccc5Cl)nn3)[C@H]3COC(=O)[C@H]23)OCO4)cc(OC)c1OC | 1430 | 1880 | 1260 | 9240 | 3570 | 3450 | 1000 |
| COc1cc([C@@H]2c3cc4c(cc3[C@@H](O[C@@H]3O[C@@H]5CO[C@@H](C)O[C@H]5[C@H](O)[C@H]3O)[C@H]3COC(=O)[C@H]23)OCO4)cc(OC)c1O [ETOPOSIDE] | 1480 | 2420 | 2150 | 5620 | 3850 | 17400 | 13300 |
| COc1cc([C@@H]2c3cc4c(cc3[C@H](O)[C@H]3COC(=O)[C@H]23)OCO4)cc(OC)c1OC [PODOFILOX] | 1000 | 3880 | 1420 | 7630 | 2970 | 18900 | 5690 |
